The target of experiment [1] is GluN1/GluN2A and GluN1/GluN2D NMDA receptors. As to conditions: ref Chen et al., 2008; cited from earlier work.
For another experiment, the system named is rat cortical neurones. Put plainly: NMDA-induced excitotoxicity assay in cortical cultures. The format is cell-based. Conditions: NMDA 40 µM + glycine […], 1 h, DIV 7–10, assessed at 24 h. The essentials:
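Cortical neurones from E21 Sprague–Dawley rat embryos, grown in Neurobasal-A with B27, 1% rat serum and glutamine; AraC added at DIV 4. Before the assay, cultures moved to glycine-free non-trophic medium (10% MEM in HEPES salt-glucose medium). […] After 24 h, DAPI-stained pyknotic nuclei counted as percentage of total nuclei.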

For experiment [2], the target named is GluN1/GluN2B NMDA receptors (Rattus norvegicus, UniProt P35439+Q00960). Put plainly: Two-electrode voltage-clamp. It is filed as cell-based. Conditions: for antagonism of glutamate/glycine-evoked responses: TCN 213 10 µM. (In general: In two-electrode clamp one electrode senses voltage and the other passes current.)
GluN1/GluN2B NMDA receptors (Rattus norvegicus, UniProt P35439+Q00960), sequence (Q00960 27-1482, other chains not shown): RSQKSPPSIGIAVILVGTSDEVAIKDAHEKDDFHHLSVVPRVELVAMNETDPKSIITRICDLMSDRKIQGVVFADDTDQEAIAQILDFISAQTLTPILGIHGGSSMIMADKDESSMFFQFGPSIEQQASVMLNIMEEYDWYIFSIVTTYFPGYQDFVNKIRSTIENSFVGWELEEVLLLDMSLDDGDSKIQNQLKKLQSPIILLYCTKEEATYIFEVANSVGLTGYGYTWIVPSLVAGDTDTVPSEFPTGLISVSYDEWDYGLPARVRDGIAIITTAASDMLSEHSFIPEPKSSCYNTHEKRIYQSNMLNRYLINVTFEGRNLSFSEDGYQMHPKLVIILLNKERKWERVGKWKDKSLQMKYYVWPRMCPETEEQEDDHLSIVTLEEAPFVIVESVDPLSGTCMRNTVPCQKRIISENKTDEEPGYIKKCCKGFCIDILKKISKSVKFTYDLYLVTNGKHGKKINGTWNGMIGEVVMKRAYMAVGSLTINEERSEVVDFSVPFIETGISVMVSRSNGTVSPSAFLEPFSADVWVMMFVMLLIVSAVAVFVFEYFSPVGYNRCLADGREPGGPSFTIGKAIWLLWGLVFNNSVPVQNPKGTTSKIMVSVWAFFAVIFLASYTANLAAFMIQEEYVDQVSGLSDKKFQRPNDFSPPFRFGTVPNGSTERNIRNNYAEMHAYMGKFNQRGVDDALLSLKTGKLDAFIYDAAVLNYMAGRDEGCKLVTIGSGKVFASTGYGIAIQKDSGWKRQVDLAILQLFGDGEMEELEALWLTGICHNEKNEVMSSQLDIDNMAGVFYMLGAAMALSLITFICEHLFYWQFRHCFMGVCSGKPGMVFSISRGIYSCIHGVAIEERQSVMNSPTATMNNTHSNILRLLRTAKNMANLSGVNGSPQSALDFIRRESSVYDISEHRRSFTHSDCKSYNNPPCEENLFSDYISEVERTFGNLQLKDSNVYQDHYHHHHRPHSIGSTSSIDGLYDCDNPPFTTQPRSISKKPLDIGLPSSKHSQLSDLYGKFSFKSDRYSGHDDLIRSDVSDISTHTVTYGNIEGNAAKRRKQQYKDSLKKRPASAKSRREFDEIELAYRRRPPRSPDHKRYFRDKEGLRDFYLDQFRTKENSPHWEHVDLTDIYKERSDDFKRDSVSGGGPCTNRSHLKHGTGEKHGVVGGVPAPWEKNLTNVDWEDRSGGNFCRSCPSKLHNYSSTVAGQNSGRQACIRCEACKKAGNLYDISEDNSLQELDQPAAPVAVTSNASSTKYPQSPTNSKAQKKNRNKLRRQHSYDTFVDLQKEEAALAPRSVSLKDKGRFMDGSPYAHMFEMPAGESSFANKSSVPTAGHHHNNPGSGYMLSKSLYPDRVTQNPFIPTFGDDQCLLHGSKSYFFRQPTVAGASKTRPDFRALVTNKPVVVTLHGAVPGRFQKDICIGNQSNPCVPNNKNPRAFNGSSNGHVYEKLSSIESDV
Experiment [3] deals with GluN1/GluN2A NMDA receptors (Rattus norvegicus, UniProt P35439+Q00959). Kind of experiment: Two-electrode voltage-clamp. It is filed as cell-based. As to conditions: for mean dose ratio (r): two-point glycine curves.
GluN1/GluN2A NMDA receptors, sequence (Q00959 23-1464, other chains not shown): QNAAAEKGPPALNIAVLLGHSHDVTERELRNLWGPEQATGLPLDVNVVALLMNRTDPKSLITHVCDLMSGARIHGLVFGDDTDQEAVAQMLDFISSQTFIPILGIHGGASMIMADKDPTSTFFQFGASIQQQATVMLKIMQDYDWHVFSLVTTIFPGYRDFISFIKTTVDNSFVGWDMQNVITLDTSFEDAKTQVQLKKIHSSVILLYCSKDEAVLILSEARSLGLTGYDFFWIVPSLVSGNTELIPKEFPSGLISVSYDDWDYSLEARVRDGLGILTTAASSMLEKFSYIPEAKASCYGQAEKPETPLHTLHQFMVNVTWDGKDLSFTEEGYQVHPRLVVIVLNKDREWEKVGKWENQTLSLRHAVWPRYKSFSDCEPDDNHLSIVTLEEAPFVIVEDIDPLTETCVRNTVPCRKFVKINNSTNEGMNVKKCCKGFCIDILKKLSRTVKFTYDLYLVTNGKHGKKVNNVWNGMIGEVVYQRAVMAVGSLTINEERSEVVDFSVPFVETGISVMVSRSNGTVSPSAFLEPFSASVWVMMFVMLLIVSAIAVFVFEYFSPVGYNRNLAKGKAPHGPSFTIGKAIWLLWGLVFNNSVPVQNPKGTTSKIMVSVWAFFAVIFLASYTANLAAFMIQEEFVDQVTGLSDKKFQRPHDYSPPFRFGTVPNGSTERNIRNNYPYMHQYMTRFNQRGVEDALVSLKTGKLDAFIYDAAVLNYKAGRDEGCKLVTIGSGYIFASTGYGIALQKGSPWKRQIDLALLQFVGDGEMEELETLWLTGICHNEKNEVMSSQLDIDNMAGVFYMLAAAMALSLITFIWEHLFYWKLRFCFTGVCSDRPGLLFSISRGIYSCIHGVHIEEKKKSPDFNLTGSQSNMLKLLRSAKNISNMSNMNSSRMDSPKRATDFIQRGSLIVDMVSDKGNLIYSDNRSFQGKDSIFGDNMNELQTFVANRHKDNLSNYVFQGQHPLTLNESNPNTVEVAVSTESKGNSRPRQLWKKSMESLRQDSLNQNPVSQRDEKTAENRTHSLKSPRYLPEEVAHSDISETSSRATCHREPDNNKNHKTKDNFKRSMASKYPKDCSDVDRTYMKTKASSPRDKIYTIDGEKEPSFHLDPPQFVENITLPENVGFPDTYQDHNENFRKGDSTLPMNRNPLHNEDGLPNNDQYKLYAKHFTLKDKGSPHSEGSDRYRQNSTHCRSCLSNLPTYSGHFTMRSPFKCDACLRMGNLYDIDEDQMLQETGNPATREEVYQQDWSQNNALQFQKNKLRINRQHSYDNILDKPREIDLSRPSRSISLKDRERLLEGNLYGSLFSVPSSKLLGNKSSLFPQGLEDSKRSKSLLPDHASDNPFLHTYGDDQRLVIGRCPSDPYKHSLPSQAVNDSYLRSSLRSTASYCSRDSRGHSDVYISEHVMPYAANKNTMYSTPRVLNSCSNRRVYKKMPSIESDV
Experiment [4] concerns GluN2A- and GluN2B-containing NMDA receptors. Conditions: cited from earlier work.
A further experiment relates to GluN1 subunit. As to conditions: ref Bettini et al. (2010); cited from earlier work.
In another experiment the test system is native NMDA receptors. Kind of experiment: Whole-cell NMDA-evoked currents in cultured rat cortical neurones. It is filed as cell-based. Conditions: for block of NMDA receptor-mediated currents, subset with greatest ifenprodil block: n= 7 cells.
The subject of experiment [5] is GluN1/GluN2B NMDA receptors. As to conditions: non-competitive antagonist, block 'at most'; no reference given; cited from earlier work.
Where [6] appears, read: TCN 213 30 µM, NMDA 50 µM + glycine 3 µM.

Read-outs that look alike come from different tables or passages of the source.

Take `O=C(O)c1cc(=O)c2c(Cl)cc(Cl)cc2[nH]1` [5,7 DCKA, 5,7 dichlorokynurenic acid]: the “KB values at GluN1/GluN2A versus GluN1/GluN2D (Schild analysis)” value in experiment [1] is recorded as “indistinguishable”. Moreover, the “NMDA-induced cell death (pyknotic nuclei) versus NMDA alone” value in the experiment on rat cortical neurones (5,7 DCKA 10 µM) was “reduced significantly”. The IC50 (commonly the concentration at which inhibition is half-maximal) in experiment [2] (read-out: Antagonist IC50) worked out at 74 ± 10 nM; in experiment [2] (read-out: Antagonist IC50, [gly]= 10 EC50), 4100 ± 400 nM; in experiment [2] (read-out: Antagonist IC50, [gly]= EC50), 490 ± 10 nM; in experiment [3] (read-out: Antagonist IC50, [gly]= 0.1 EC50 ([…] glycine) + 100 µM glutamate), 130 ± 10 nM; in experiment [3] (read-out: Antagonist IC50, [gly]= 10 EC50 (15 µM glycine) + 100 µM glutamate), 4100 ± 300 nM; in experiment [3] (read-out: Antagonist IC50, [gly]= EC50 ([…] glycine) + 100 µM glutamate), 420 ± 30 nM.

For `[N-]=[N+]=Nc1ccc(CC(=O)NC2CC(C(=O)O)Nc3cc(Cl)cc(Cl)c32)cc1` (centres unmarked) [CGP-61594], the “potency at GluN1/GluN2B compared with GluN1/GluN2A NMDA receptors” value in experiment [4] (more potent at GluN1/GluN2B, ref Honer et al., 1998) is given as 10 fold.

For `O=C(Nc1ccccc1)N[C@@H]1C[C@@H](C(=O)O)Nc2cc(Cl)cc(Cl)c21` [L-689 560], in experiment [4] (ref Hess et al., 1996), the “selectivity for GluN2A- over GluN2B-containing NMDA receptors” value is listed as 5 fold.

As to `O=C(CSc1nnc(NCc2ccccc2)s1)NCC1CCCCC1` [TCN 213, N-(cyclohexylmethyl)-2-({5-[(phenylmethyl)amino]-1,3,4-thiadiazol-2-yl}thio)acetamide], the “displacement of the GluN1 ligand MDL 105 519” value in the experiment on GluN1 subunit was “failed to displace”. Further, the half-maximal inhibitory concentration (IC50) in experiment [2] was greater than 300000 nM; in experiment [3] (Antagonist IC50, [gly]= 0.1 EC50 ([…] glycine) + 100 µM glutamate), 550 ± 50 nM; in experiment [3] (Antagonist IC50, [gly]= 10 EC50 (15 µM glycine) + 100 µM glutamate) it was 40000 ± 3500 nM; in experiment [3] (Antagonist IC50, [gly]= EC50 ([…] glycine) + 100 µM glutamate), 3500 ± 50 nM. Moreover, the “antagonism of glutamate/glycine-evoked responses” value is listed as “no antagonism” in experiment [2] (50 µM glycine, three glutamate concentrations) and “only modestly antagonized” in experiment [2] (glycine low (0.1 × EC50)). Besides, the “mean block of NMDA-evoked current” value worked out at 2 ± 0.5% in experiment [2] (setting [6]) and 78 ± 4% in experiment [3] (setting [6]). Besides, in experiment [2] (TCN 213 30 µM, glycine 1 and 10 times EC50), the inhibition of currents entry is reported as “negligible inhibition”. For the same compound, in the experiment on native NMDA receptors (TCN 213 10 µM, DIV 7–10, NMDA 50 µM + glycine […], −70 mV), the “average inhibition of NMDA receptor-mediated currents” value was determined as 2 ± 3%. Besides, the “block of NMDA receptor-mediated currents, subset with greatest ifenprodil block” value in the experiment on native NMDA receptors (TCN 213 10 µM, DIV 7–10) was 4 ± 2%. Moreover, the “mean dose ratio (r)” value in experiment [3] (10 µM TCN 213, glutamate 100 µM) was 5.20 ± 0.79; in experiment [3] (30 µM TCN 213, glutamate 100 µM), 17.22 ± 1.69. The “Schild plot slope, 'free' fit” value in experiment [3] (95% confidence interval 0.94–1.31) stood at 1.13. In addition, the “block of glutamate/glycine-evoked current” value is given as “Almost complete block” in experiment [3] (TCN 213 10 µM, glutamate 100 µM, glycine 150 nM (0.1 × EC50)) and “substantially less block” in experiment [3] (TCN 213 10 µM, glutamate 100 µM, glycine 15 µM (10 × EC50)). Besides, the “dependence of antagonism on glutamate concentration” value in experiment [3] (TCN 213 10 µM, glycine 50 µM, glutamate 0.1, 1, 10 × EC50) is “not dependent on the glutamate concentration”. The “expected block of current for a purely GluN2A-containing population” value in experiment [3] (TCN 213 10 µM, glycine […], read from Figure 2A) was “around 75%”. The “reduction in amplitude of current response, example trace” value in experiment [3] (TCN 213 30 µM, NMDA 50 µM + glycine 3 µM, single oocyte) is reported as “approximately 75%”. Besides, the “selectivity GluN1/GluN2A over GluN1/GluN2B” value in experiment [3] (from IC50 values at glycine = EC50) is recorded as “around 100 fold”. For the same compound, the “surmountability of antagonism by increasing glycine” value in experiment [3] (glutamate 100 µM, glycine 50 µM and above) is “surmountable”. In addition, in experiment [3] (glycine 10 times EC50, extrapolation of Figure 2A), the “concentration predicted to block fully the response” value is “around 1 mM”.

With `CC(C(O)c1ccc(O)cc1)N1CCC(Cc2ccccc2)CC1` (centres unmarked) [ifenprodil], the “maximal block of current” value in experiment [5] was 75–80%. For the same compound, the “NMDA-induced cell death (pyknotic nuclei) versus NMDA alone” value with rat cortical neurones (ifenprodil 3 µM) is “reduced significantly”. For the same compound, in the experiment on native NMDA receptors (ifenprodil 3 µM, 7 DIV pyramidal cell, NMDA 50 µM + glycine […]), the “reduction of NMDA + glycine evoked current, example cell” value is given as “around 75%”. Also, the “average block of NMDA receptor-mediated currents” value in the experiment on native NMDA receptors (ifenprodil 3 µM, DIV 7–10, NMDA 50 µM + glycine […], −70 mV) was determined as 72 ± 2%. Further, the “block of NMDA receptor-mediated currents, subset with greatest ifenprodil block” value with native NMDA receptors (ifenprodil 3 µM, DIV 7–10) came to 78 ± 1%.

The values are drawn from paper PMC3417419 (British Journal of Pharmacology, 2012).
